Where “and” joins values, the source holds several entries; their conditions need not be identical. Identical values can stand only once.
Tests used:
OATP1B1/3 and BCRP = settings: fenebrutinib 200 mg twice daily for 10 days; cited from earlier work
[1] = MDCK cell monolayer apparent permeability; format: in vitro ADME, Canine; settings: dog, MDCK
In short: (§1)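 Apparent permeability of test compound measured across MDCK monolayers alone and at various H‐β‐CD concentrations. These included a 46:1 H‐β‐CD:compound molar ratio, matching ~8 g H‐β‐CD per oral-solution dose with a 100 mg tablet. Change expressed relative to no H‐β‐CD. MDCK Papp was also scaled (scalar 3.9) to human jejunal Peff.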

[2] = tested on: Madin‐Darby Canine Kidney (MDCK) cell monolayer; assay: MDCK cell monolayer apparent permeability; format: in vitro ADME; settings: molar ratio H‐β‐CD to fenebrutinib 46:1
In short: as §1

OATP1B = settings: rosuvastatin + fenebrutinib vs rosuvastatin alone; cited from earlier work
[3] = Fenebrutinib PBPK model parameters; parameters: species or system human
[4] = Free fraction in plasma and blood/plasma partition ratio; format: in vitro ADME
human BCRP [5] = target: T1, human BCRP (Homo sapiens, UniProt Q9UNQ0); settings: read-out: IC50 BCRP‐mediated efflux; cited from earlier work
T1 sequence (Q9UNQ0 1-655): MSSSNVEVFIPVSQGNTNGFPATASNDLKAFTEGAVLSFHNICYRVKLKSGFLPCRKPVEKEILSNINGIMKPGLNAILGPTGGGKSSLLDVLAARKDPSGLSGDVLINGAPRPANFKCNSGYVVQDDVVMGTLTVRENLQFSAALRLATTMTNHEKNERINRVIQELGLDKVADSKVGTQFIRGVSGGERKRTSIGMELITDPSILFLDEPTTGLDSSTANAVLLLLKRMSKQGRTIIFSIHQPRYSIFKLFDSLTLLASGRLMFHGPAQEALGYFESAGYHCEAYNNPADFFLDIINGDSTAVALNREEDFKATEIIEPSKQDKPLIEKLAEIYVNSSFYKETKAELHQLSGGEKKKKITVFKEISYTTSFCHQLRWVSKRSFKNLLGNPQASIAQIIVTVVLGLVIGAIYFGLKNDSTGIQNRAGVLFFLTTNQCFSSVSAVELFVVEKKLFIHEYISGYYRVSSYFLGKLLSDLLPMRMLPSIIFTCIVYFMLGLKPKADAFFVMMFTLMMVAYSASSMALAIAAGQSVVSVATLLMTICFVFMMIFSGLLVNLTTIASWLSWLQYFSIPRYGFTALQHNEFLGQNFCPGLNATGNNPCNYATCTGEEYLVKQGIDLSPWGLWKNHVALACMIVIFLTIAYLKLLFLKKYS

CYP3A [6] = settings: time‐dependent inhibition, cited from earlier work
CYP3A [7] = assay: Clinical DDI study Part 4: effect of itraconazole on fenebrutinib PK; format: in vivo, human; settings: 200 mg itraconazole solution once daily × 8 days; fenebrutinib 100 mg
[8] = Phase I PK of fenebrutinib; format: in vivo, human
In short: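 Oral dosing in phase I studies as solution, capsule (single and multiple-day) and 200 mg tablet. Plasma concentration–time data were used to estimate total clearance and apparent steady-state volume of distribution (Vss/F).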

human BCRP [9] = target: T1, human BCRP; assay: Inhibition of BCRP-mediated efflux in MDCKII cells; format: cell-based
In short: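 Unbound inhibition constants (OATP1B1/1B3 uptake; BCRP efflux) derived as in vitro IC50/2, then corrected by plasma unbound fraction. This was done because the unbound fraction in the transporter incubation was not measured. Values served as gut and liver transporter inputs to the PBPK model.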

[10] = Fenebrutinib–H‐β‐CD complexation in vitro; format: physicochemical; settings: estimated from in vitro experiment
[11] = Physicochemical properties of fenebrutinib
[12] = format: in vivo, dogs; settings: dog, oral tablets, co‐administration with H‐β‐CD
Human mass balance study = format: in vivo

For `CC(C)c1nc(N(C)S(C)(=O)=O)nc(-c2ccc(F)cc2)c1/C=C/[C@@H](O)C[C@@H](O)CC(=O)O` [rosuvastatin], the “Observed increase in AUC0–t with fenebrutinib” value (OATP1B1/3 and BCRP) is listed as roughly 2.6 fold and the “Observed increase in Cmax with fenebrutinib” value (OATP1B1/3 and BCRP) is listed as ~ 5 fold.
In the case of `C[C@H]1CN(C2COC2)CCN1c1ccc(Nc2cc(-c3ccnc(N4CCn5c(cc6c5CC(C)(C)C6)C4=O)c3CO)cn(C)c2=O)nc1` [fenebrutinib], the Papp [1] is given as 15.1 ×10⁻⁶ cm/s, the “Decrease in Papp relative to that without H‐β‐CD” value [2] is given as ~ 15 fold and the “Effect of multiple doses on plasma concentration‐time profiles of CP‐I and CP‐III” value (OATP1B) is given as “comparable”. The “Hepatic clearance as share of total CL” value ([3]; assigned in model) was ~ 95%, the clearance ([3]; human) was 18.3 mL/min and the B/P [4] was 0.61. The IC50 (human BCRP [5]) was 9.4 µM, the Ki (CYP3A [6]; read-out: CYP3A TDI K I (apparent)) was 7.9 µM and the “CYP3A TDI K inact” value (CYP3A [6]) was 0.684 h⁻¹. For the same compound, the CYP3A k inact (CYP3A [6]) was 0.0114 min⁻¹, the “Observed change in Tmax with itraconazole” value (CYP3A [7]) was “delay” and the “Observed decrease in Cmax with itraconazole” value (CYP3A [7]) was ~ 11% and 11%. For the same compound, the “Observed increase in AUC0‐t with itraconazole” value (CYP3A [7]) was 2.28 fold and ~ 2.3 fold, the CL/F ([8]; estimated from phase I PK data) was ~ 80 L/hour and the Vd/F ([8]; human, plasma, oral) was roughly 13.4 L/kg. For the same compound, the Ki (human BCRP [9]) was 0.926 µM, the “Kcomplex with H‐β‐CD” value [10] was 27000 M⁻¹ and the “pK a1” value ([11]; diprotic base) was 5. For the same compound, the “pK a2” value ([11]; diprotic base) was 3.7, the logP ([11]; octanol/water) was 3.3 and the pH solubility profile ([11]; pH 2.3) was 35.9. For the same compound, the pH solubility profile ([11]; pH 2.6) was 5.67, the pH solubility profile ([11]; pH 3.0) was 1.44 and the pH solubility profile ([11]; pH 3.8) was 0.032. For the same compound, the pH solubility profile ([11]; pH 5.0) was 0.001, the pH solubility profile ([11]; pH 6.1) was 0.001 and the “Apparent rate and extent of absorption in the presence of H‐β‐CD” value [12] was “substantially decreased”. For the same compound, the “Share of elimination through metabolic pathway (f m)” value (Human mass balance study) was greater than 90%.
